{"data": "Experimental data gathered from unrelated publications", "effect on": "cell growth or viability", "note": "Protocols differ between the studies behind these lines."}
{"Compound": "CC(C)C[C@@H]1NC(=O)[C@H](Cc2ccccc2)NC(=O)[C@H](CCCCN)NC(=O)[C@H](CC(C)C)NC(=O)[C@H](C(C)C)NC1=O", "cell line": "HCT-116", "technique": "thymidine uptake", "tested at": "10 µM", "time": "72 h", "endpoint": "inhibition", "result": "0%"}
{"Compound": "CCCc1cc(=O)n2nc(NCc3c(F)cc(Cl)cc3F)c(C#N)c2[nH]1", "cell line": "U-87 MG", "technique": "ATP luminescence", "time": "72 h", "endpoint": "IC50", "result": "> 50000 nM"}
{"Compound": "N.N.[Cl][Pt][Cl]", "cell line": "HCT-116", "time": "24 h", "endpoint": "IC50", "result": "35600 nM"}
{"Compound": "Cc1cccc(-n2ncc(Cl)c(Cl)c2=O)c1", "cell line": "PC-9", "technique": "resazurin", "time": "96 h", "endpoint": "IC50", "result": "650 nM"}
{"Compound": "COc1c2ccoc2cc2oc(=O)ccc12", "cell line": "HCT-116", "technique": "WST-1", "time": "48 h", "endpoint": "IC50", "result": "29000 nM"}
{"Compound": "CN[C@@H]1C[C@H]2O[C@@](C)([C@@H]1OC)n1c3ccccc3c3c4c(c5c6ccccc6n2c5c31)C(=O)NC4", "cell line": "SHP77", "technique": "MTT", "endpoint": "IC50", "result": "16 nM"}
{"Compound": "COc1cc2c(c3c1C(=O)C[C@@H](c1ccccc1)O3)[C@H]1[C@@H](O2)OC(C)(C)[C@@H]1OC(C)=O", "cell line": "Raji", "technique": "MTS", "time": "72 h", "endpoint": "IC50", "result": "> 10000 nM"}
{"Compound": "CC[C@@]1(OC(=O)[C@@H]2CCCN2)C(=O)OCc2c1cc1n(c2=O)Cc2cc3cc4c(cc3nc2-1)OCO4", "cell line": "HCT-116", "technique": "MTT", "endpoint": "IC50", "result": "125 nM"}
{"Compound": "C=CC(=O)Nc1cc(Nc2nccc(-c3cn(C)c4ccccc34)n2)c(OC)cc1N(C)CCN(C)C", "cell line": "PC-9", "time": "72 h", "endpoint": "IC50", "result": "8 nM"}
{"Compound": "CC[C@@]1(OC(=O)[C@H](C)N)C(=O)OCc2c1cc1n(c2=O)Cc2cc3cc4c(cc3nc2-1)OCO4", "cell line": "HCT-116", "technique": "MTT", "endpoint": "IC50", "result": "80 nM"}
{"Compound": "Cc1cc(N(CCOS(C)(=O)=O)CCOS(C)(=O)=O)ccc1C=O", "cell line": "SN12K1", "endpoint": "IC50", "result": "0.79 µg/mL"}
{"Compound": "CC1=C(O)C(=O)C=C2C1=CC=C1[C@@]2(C)CC[C@@]2(C)[C@@H]3C[C@](C)(C(=O)O)CC[C@]3(C)CC[C@]12C", "cell line": "AGS", "technique": "MTT", "time": "48 h", "endpoint": "IC50", "result": "390 nM"}
{"Compound": "CC[C@@]1(OC(=O)[C@@H](N)Cc2ccccc2)C(=O)OCc2c1cc1n(c2=O)Cc2cc3cc4c(cc3nc2-1)OCO4", "cell line": "HCT-116", "technique": "MTT", "endpoint": "IC50", "result": "38 nM"}
{"Compound": "Cc1ccc2c(CNCC3(N4CCCC4)COC3)c[nH]c2c1", "cell line": "U-87 MG", "tested at": "30 µM", "time": "48 h", "endpoint": "viability", "result": "27.6%"}
